Compound activity deposited in PubChem by several laboratories.
Calb biofilm kill = mixtures killing C. albicans biofilm; C. albicans biofilm persisters + clotrimazole, fluorescence viability; primary screen in compound mixtures of four per well; inhibition, % at 7.6 µM; actives 0.02% (n = 120,000); AID 1242;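 active = inhibition above 30.3% in the primary screen of four-compound pools, then above 30% when the compound was retested; inconclusive = passed the primary limit but could not be retested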;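 also: compounds exposed to preformed 24 h biofilms for 48 h; 0% = untreated biofilm control and 100% = clotrimazole plus chlorhexidine kill blank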
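System: C. albicans CAF4-2 wild-type biofilms; Medium: RPMI/MOPS medium, pH 7.0; Reagent: Clotrimazole, 50 µg/mL; Times: biofilm formation 24 h, compound exposure 48 h, 37 °C; Detection: 2-h Alamar Blue fluorescence, 535/590 nm excitation/emission; Evaluation: percent inhibition of biofilm viability.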
ROMK mod = human ROMK K+ channel modulation, primary screen; P48048; AID 1918; Tet-inducible ROMK, thallium flux fluorescence; actives lie on both sides; B-score at 10 µM; actives 2% (n = 130,000);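 active = signal ratio slope over the read window, or its plate-corrected B-score, at least 3 SD from the plate mean, either direction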;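 also: B-score of the F/F0 ratio slope over 7 to 12 s after thallium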
Target sequence (P48048 whole entry, looked up): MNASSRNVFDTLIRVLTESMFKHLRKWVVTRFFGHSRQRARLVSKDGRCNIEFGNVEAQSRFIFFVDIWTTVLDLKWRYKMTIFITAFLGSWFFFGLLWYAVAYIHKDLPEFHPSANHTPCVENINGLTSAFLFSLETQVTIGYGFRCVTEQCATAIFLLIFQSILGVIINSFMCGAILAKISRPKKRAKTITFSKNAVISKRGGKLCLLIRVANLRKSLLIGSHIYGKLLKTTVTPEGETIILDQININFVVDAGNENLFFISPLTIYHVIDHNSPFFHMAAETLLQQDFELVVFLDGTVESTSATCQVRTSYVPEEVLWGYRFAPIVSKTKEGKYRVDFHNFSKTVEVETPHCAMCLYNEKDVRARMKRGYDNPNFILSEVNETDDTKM
Pf gamet viab = kills late stage P. falciparum gametocytes. P. falciparum stage V gametocytes, ATP luminescence, 24 h. inhibition, % at 10.9 µM. actives 0.065% (n = 150,000). AID 743093;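 active = inhibition above the mean plus 3 SD of compounds within the control limits, set per campaign, cut at about 38% in these data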;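 also: 0% = DMSO wells and 100% = medium only without gametocytes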
ROMK retest = retested hit modulating human ROMK potassium channel; ROMK thallium flux, fluorescence ratio; active compounds read low; actives 54% (n = 3,000); normalized thallium flux (F/F0 slope) at 10 µM; shares compounds with ROMK mod;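 active = Flux at 10 µM at least 3 SD below or above vehicle control mean in one or both replicates; inconclusive = no clear call, values can overlap the other calls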
An asterisk follows results filed as active; ? = inconclusive; / = no result shown. The entries come from a sample that favours hits as a whole.

SMILES	Calb biofilm kill	ROMK mod	Pf gamet viab	ROMK retest
COc1cc2ccccc2nn1	14.9	/	-12.6	/
O=C(Cc1ccccc1)N[C@@H](Cc1ccccc1)C(=O)O	2.5	/	/	/
Oc1c(Br)cc(Cl)cc1C=Nc1ccccc1Br	7.0	3.5*	10.1	?
CCCSc1nnc(NC(=O)Nc2ccc(C)cc2)s1	18.2	/	-0.6	/
Cc1cc(C)c(S(C)(=O)=O)c(Oc2ccc(F)cc2)n1	/	-0.24	/	/
CCn1c(O)c(C=C2N=c3ccccc3=N2)sc1=S	7.4	0.129	/	/
Cc1ccc(N(Cc2cc3ccc(C)cc3[nH]c2=O)S(C)(=O)=O)c(C)c1	7.8	/	3.7	/
C1CN(c2nc3nonc3nc2N2C[C@H]3CC[C@H]2C3)CCS1	9.0	1.4*	6.0	0.0746
Cc1ccc(S(=O)(=O)Nc2ccccc2C(=O)NCc2cccnc2)cc1	12.3	2.8*	-1.2	0.0831
COc1ccc(N=Nc2[nH]c3ccc(C)cc3c2O)cc1	7.5	0.0154	15.6	/
COC(=O)c1cc2c(ccc3ccccc32)oc1=O	/	/	20.0	/
COc1ccc2c(Cl)c(C(=O)N/N=C3\CCCC(=O)C3)sc2c1	-4.1	-3.1*	-16.9	0.0742
N#CCCN(Cc1ccccc1)C(=O)Nc1ccc(F)cc1	23.4	/	-33.8	/
Cc1ccc(-n2cc(CNCCCn3ccnc3C)c(-c3ccc(F)cc3)n2)cc1	12.4	-0.31	-5.6	/
N#C/C(=C\c1ccc2c(c1)OCCO2)C(=O)NC1CCCCC1	6.9	/	-5.5	/
Cc1c(NC(=O)C(C)OC(=O)c2ccc([N+](=O)[O-])s2)c(=O)n(-c2ccccc2)n1C (stereo not drawn)	19.2	0.85	-3.0	/
CC(=O)C1(C)OC(N)=C(C#N)C(c2ccccc2)C1(C#N)C#N (stereo not drawn)	/	-3.34*	-21.8	?
COc1ccc(-c2[nH]ncc2CN(CCO)CC23CC4CC(CC(C4)C2)C3)c(OC)c1	13.3	-0.301	3.6	/
CCc1cc(C(=O)COc2ccccc2F)c(O)cc1O	/	/	2.4	/
CCOC(=O)N1CCC(N2Cc3cccc(C(=O)N4CCN(c5cccc(Cl)c5)CC4)c3C2=O)CC1	18.6	-0.624	/	/
COc1ccc(N=C2S/C(=C\c3ccc(OCC(=O)O)cc3)C(=O)N2CCc2c[nH]c3ccccc23)cc1	15.2	8.54*	15.1	0.121*
Cc1ccc(-n2c(C)cc(/C=c3/sc4nc5ccccc5n4c3=O)c2C)cc1	/	0.731	/	/
CCCOc1ccccc1NC(=O)Nc1ccccc1Cl	16.7	0.976	27.6	/
NC/C(=N\O)c1ccc(Cl)cc1Cl	/	-4.5*	-10.6	0.0561*
N#C/C(=C\c1cccc([N+](=O)[O-])c1)C(=O)NCc1cccnc1	18.5	/	4.9	0.0223*
SMILES	Calb biofilm kill	ROMK mod	Pf gamet viab	ROMK retest
CN1C(C(=O)c2ccccc2)=C(N)c2ccccc2S1(=O)=O	16.1	3*	/	0.0663*
Cc1ccc(Nc2nc(CSc3n[nH]c(N)n3)cs2)cc1	12.6	/	20.8	/
CCOC(=O)N1CCC(n2c(SCC(=O)Nc3ccccc3OC)nc3ccccc3c2=O)CC1	/	-4.22*	11.9	0.0653*
Cc1cc(=O)oc2cc(NC(=O)c3cc([N+](=O)[O-])ccc3N3CCOCC3)ccc12	15.3	-0.595	-13.9	/
COc1cc([N+](=O)[O-])ccc1N/C=C/C(=O)c1cccs1	/	/	-1.0	0.053*
CC1(C)CC(NC(=O)CCc2nnc(CCCCc3ccccc3)o2)CCO1 (stereo not drawn)	14.4	-0.106	14.9	/
COc1cccc(CNC(=S)NC2CC2)c1	3.8	-1.38	-29.9	/
Cc1ccc(S(=O)(=O)N2CCC(C(=O)NCCc3ccccn3)CC2)cc1	8.8	-1.16	-22.6	/
COc1ccccc1-c1cc(C(=O)NCCc2ccccc2)no1	/	3.51*	/	0.0761
C=CC[n+]1c(-c2ccc(Cl)cc2Cl)csc1Nc1ccc(NC(C)=O)cc1	15.5	2.54*	-17.0	0.0787
Cc1cc(NC(=O)c2ccc(Cl)cc2Cl)no1	/	/	-3.3	/
COc1ccc(-c2cc(C(F)(F)F)c3c(N)c(C(=O)NCCSC)sc3n2)cc1	/	/	11.9	/
COc1cccc(-c2cc(C(=O)NCc3cccs3)no2)c1	14.4	-2.08*	-29.3	0.0811
Cc1cc(/C=C2\SC(=S)NC2=O)c(C)n1C1CC1	/	-0.767	1.0	/
Cc1nc2ccc(NC(=O)c3ccc(S(=O)(=O)N4CCOCC4)cc3)cc2s1	/	3.19*	10.0	0.0774
COc1ccc(CCNC(=O)CCn2c(SCC(=O)N3CCCC3)nc3ccccc3c2=O)cc1OC	11.8	/	19.0	/
CC(C)c1ccc(/C=C2\SC(N3CCOCC3)=NC2=O)cc1	13.1	0.919	14.3	/
COC(=O)C1C(=O)C2=C(CC1C)NC(C)=C(C(=O)OCCOc1ccccc1)C2c1ccc(C)o1 (stereo not drawn)	/	-3.95*	25.1	0.0658*
CCCCCCn1c(N)c(C#N)c2ccc([N+](=O)[O-])cc2c1=O	5.4	-0.081	-1.4	/
CCn1ccnc1CN(C)Cc1nc(Cc2cccc(C(F)(F)F)c2)no1	12.6	-0.0875	7.0	/
Cc1ccc(S(=O)(=O)n2[nH]c(=O)cc2N)cc1	19.6	/	/	/
CC(C)c1onc(C(=O)N(C)C2CCCCC2)c1[N+](=O)[O-]	14.7	-0.0646	17.0	/
Cc1nc(NC(=O)c2cccnc2)ccc1Br	/	/	8.2	0.0793
Cc1cccc(C)c1N(Cc1ccccc1F)S(C)(=O)=O	14.2	0.821	/	/
OCCNc1nc(-c2ccccc2)c2cc(Cl)ccc2n1	13.3	1.17	-23.4	/
SMILES	Calb biofilm kill	ROMK mod	Pf gamet viab	ROMK retest
O=C(CCl)Nc1ccccc1C(=O)c1ccccc1	-2.4	-0.99	16.7	/
CCOC(=O)N1CCC(n2c(SCC(=O)N3CCCC3)nc3ccccc3c2=O)CC1	/	/	-4.0	/
Cc1ccc(Cn2c(=N)n(CC(=O)c3ccccc3)c3ccccc32)cc1	46.8	-5.15*	8.9	0.0516*
COc1ccc(-c2[nH]n(-c3ccc([N+](=O)[O-])cc3)c(=O)c2C=NCCN2CCNCC2)cc1	8.9	-2.95*	/	0.0592*
Cc1cc(C(=O)OCC(=O)N2CC(C)OC(C)C2)ccc1[N+](=O)[O-] (stereo not drawn)	24.2	0.729	8.9	/
O=S(=O)(c1ccccc1)N1CCC2(CC1)OCCO2	12.8	0.933	24.4	/
Cc1ccccc1-c1nn(-c2ccc(F)cc2F)cc1CNCCCN(C)C	-0.4	-0.993	2.1	/
CCOc1ccccc1N(CC(=O)N1CCOCC1)S(=O)(=O)c1ccc(SC)cc1	/	-7.38*	/	0.0335*
COc1ccc(-c2nc(NC3=NCCCCC3)sc2C)cc1	7.6	-1.59	9.1	/
CC1CCN(C(=O)c2ccc(S(=O)(=O)N(C)C)cc2)C(C)C1 (stereo not drawn)	/	2.99*	16.8	0.0775
OC(CNCC1(N2CCCCC2)CCCCC1)COc1ccc(Cl)cc1Cl (stereo not drawn)	2.5	-3.9*	11.6	0.0529*
COc1ccc(S(=O)(=O)N2CCC[C@H]2C(=O)NC2=NCCS2)cc1	/	/	13.6	0.0708
O=C(NCC(c1cccs1)N1CCOCC1)c1ccccc1NS(=O)(=O)c1cc([N+](=O)[O-])ccc1Cl (stereo not drawn)	-5.6	/	-3.6	0.0676*
CC(C)CCn1cnc2c(oc3nc4c(cc32)CCCC4)c1=O	0.9	/	18.9	/
COc1ccc(C/C(=N\O)c2ccc(OC)cc2)cc1	/	/	3.0	/
COc1ccc(NC(=O)c2csc(Cc3ccccc3)n2)cc1	/	0.328	/	/
CC(C)(C)c1ccc(C(=O)N2CCCN(c3ccc([N+](=O)[O-])cn3)CC2)cc1	4.9	/	-26.9	/
CC(=O)c1ccc(N2Cc3ccccc3C3(CCOCC3)C2=N)cc1	15.4	-0.312	-2.6	/
CCCOC(=O)c1[nH]c2c(c1C)C(=O)CC(c1ccc(OC)c(OC)c1)C2 (stereo not drawn)	10.8	-0.625	17.0	/
CCOC(=O)C1(Cc2ccccc2)CCN(Cc2cccc(OC)c2O)CC1	10.8	-1.09	-3.7	/
COC(=O)c1ccccc1NC(=O)CSc1nccc(C)n1	-0.2	-0.0367	24.3	/
